# Test results from ChEMBL document CHEMBL1146217, “Growth inhibition of Mycobacterium bovis, Mycobacterium tuberculosis and Mycobacterium avium in vitro: effect of 1-beta-D-2'-arabinofuranosyl and 1-(2'-deoxy-2'-fluoro-beta-D-2'-ribofuranosyl) pyrimidine nucleoside analogs” (J Med Chem, 2007).
# What was measured:
# Mycobacterium avium = experiment: Antimycobacterial activity against Mycobacterium avium ATCC 25291 at 100 ug/mL by microplate Alamar blue assay; assay type: functional
# In short: (§1)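 MABA with M. bovis BCG, M. tuberculosis H37Ra or M. avium ATCC 25291. DMSO stocks (10 mg/mL) diluted in 7H9GC; final inoculum 2.5 × 10⁵ CFU/mL. Incubated 6 days, then alamar blue plus Tween 80 added and read by fluorescence after about 24 h. […]. Tested in triplicate at 100, 50, 10 and 1 µg/mL; two experiments, mean reported.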
# [1] = system: Mycobacterium tuberculosis; experiment: Antimycobacterial activity against Mycobacterium tuberculosis H37Ra at 100 ug/mL by microplate Alamar blue assay; assay type: functional; in short: as §1
# [2] = Toxicity against human foreskin fibroblast cells after 3 days by MTT test; assay type: cell-based
# In short: (§2)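 MTT viability assay. Vero or HFF cells seeded at 2.5 × 10⁵ cells/well and left to attach 6-8 h. Exposed to compound at 100, 50, 25, 12.5, 6.3 and 1.5 µg/mL for 3 days at 37 °C, with a DMSO control. MTT added for 4 h, then solubilized overnight; absorbance read at 560-650 nm.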
# [3] = system: Mycobacterium tuberculosis; experiment: Antimycobacterial activity against Mycobacterium tuberculosis H37Ra at 50 ug/mL by microplate Alamar blue assay; assay type: functional; in short: as §1
# [4] = system: Mycobacterium tuberculosis; experiment: Antimycobacterial activity against Mycobacterium tuberculosis H37Ra by microplate Alamar blue assay; assay type: functional
# In short: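 Same alamar blue microplate setup (7H9GC, 2.5 × 10⁵ CFU/mL, 6 days, then dye read after about 24 h), using 2-fold compound dilutions. MIC90 is the lowest concentration giving about 90% inhibition relative to bacteria-only wells after background subtraction. Visual MIC is the lowest concentration preventing the blue-to-pink change.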
# Vero = experiment: Toxicity against Vero cells after 3 days by MTT test; assay type: cell-based; conditions: chlorocebus sabaeus, 72 h; in short: as §2
# [5] = system: Mycobacterium tuberculosis; experiment: Antimycobacterial activity against Mycobacterium tuberculosis H37Ra at 10 ug/mL by microplate Alamar blue assay; assay type: functional; in short: as §1
# Escherichia coli = experiment: Antibacterial activity against Escherichia coli ATCC 25922 after 16 to 20 hrs by broth microdilution method; assay type: functional; conditions: Escherichia coli, ATCC 25922
# In short: (§3)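 Broth microdilution MIC. Exponentially growing bacteria diluted in sterile liquid medium to a final inoculum of 1 × 10⁴ CFU/mL. Cultured with compound dilutions for 16-20 h; compounds tested at 100, 50, 10 and 1 µg/mL. MIC taken as the concentration giving 100% inhibition of bacterial growth.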
# Listeria monocytogenes = experiment: Antibacterial activity Listeria monocytogenes ATCC 15313 after 16 to 20 hrs by broth microdilution method; assay type: functional; conditions: for MIC: Listeria monocytogenes, ATCC 15313; in short: as §3
# Salmonella typhimurium = experiment: Antibacterial activity against Salmonella Typhimurium after 16 to 20 hrs by broth microdilution method; assay type: functional, Salmonella enterica subsp. enterica serovar Typhimurium; conditions: Salmonella enterica; in short: as §3
# Bacillus subtilis = experiment: Antibacterial activity against Bacillus subtilis ATCC 6633 after 16 to 20 hrs by broth microdilution method; assay type: functional; conditions: Bacillus subtilis, ATCC 6633; in short: as §3
# Streptococcus pyogenes = experiment: Antibacterial activity Streptococcus pyogenes ATCC 19615 after 16 to 20 hrs by broth microdilution method; assay type: functional; conditions: for MIC: Streptococcus pyogenes, ATCC 19615; in short: as §3
# Streptococcus pneumoniae = experiment: Antibacterial activity Streptococcus pneumoniae ATCC 49619 after 16 to 20 hrs by broth microdilution method; assay type: functional; conditions: for MIC: Streptococcus pneumoniae, ATCC 49619; in short: as §3
# [6] = system: Mycobacterium tuberculosis; experiment: Antimycobacterial activity against Mycobacterium tuberculosis H37Ra at 1ug/mL by microplate Alamar blue assay; assay type: functional; in short: as §1
# Staphylococcus aureus = experiment: Antibacterial activity against Staphylococcus aureus ATCC 25923 after 16 to 20 hrs by broth microdilution method; assay type: functional; conditions: for MIC: Staphylococcus aureus, ATCC 25923; in short: as §3
# Enterococcus faecalis = experiment: Antibacterial activity Enterococcus faecalis ATCC 29212 after 16 to 20 hrs by broth microdilution method; assay type: functional; conditions: for MIC: Enterococcus faecalis, ATCC 29212; in short: as §3
# Proteus vulgaris = experiment: Antibacterial activity against Proteus vulgaris ATCC 49132 after 16 to 20 hrs by broth microdilution method; assay type: functional; in short: as §3
# Pseudomonas aeruginosa = experiment: Antibacterial activity against Pseudomonas aeruginosa […] after 16 to 20 hrs by broth microdilution method; assay type: functional; conditions: Pseudomonas aeruginosa, ATCC 13048; in short: as §3
# Klebsiella aerogenes = experiment: Antibacterial activity against Enterobacter aerogenes after 16 to 20 hrs by broth microdilution method; assay type: functional; conditions: Klebsiella aerogenes; in short: as §3
# [7] = system: Staphylococcus epidermidis; experiment: Antibacterial activity against Staphylococcus epidermidis ATCC 14990 after 16 to 20 hrs by broth microdilution method; assay type: functional; conditions: for MIC: Staphylococcus epidermidis, ATCC 14990; in short: as §3
structure (smiles),measurement,setting,value
O=c1[nH]c(=O)n([C@@H]2O[C@H](CO)[C@@H](O)[C@@H]2O)cc1Br,inhibition at 100 µg/mL,Mycobacterium avium,0%
same,inhibition at 100 µg/mL,[1],0%
CCOC(=O)C(Cl)C(O)c1cn([C@@H]2O[C@H](CO)[C@@H](O)[C@H]2F)c(=O)[nH]c1=O (some centres undefined),inhibition at 100 µg/mL,Mycobacterium avium,0%
same,inhibition at 100 µg/mL,[1],0%
Cc1cn([C@@H]2O[C@H](CO)[C@@H](O)[C@@H]2O)c(=O)[nH]c1=S,inhibition at 100 µg/mL,Mycobacterium avium,0%
same,inhibition at 100 µg/mL,[1],0%
O=c1[nH]c(=O)n([C@@H]2O[C@H](CO)[C@@H](O)[C@@H]2O)cc1Cl,inhibition at 100 µg/mL,Mycobacterium avium,0%
same,inhibition at 100 µg/mL,[1],0%
O=c1[nH]c(=S)ccn1[C@@H]1O[C@H](CO)[C@@H](O)[C@@H]1O,inhibition at 100 µg/mL,Mycobacterium avium,0%
same,inhibition at 100 µg/mL,[1],0%
O=c1[nH]c(=S)ccn1[C@@H]1O[C@H](CO)[C@@H](O)[C@H]1F,inhibition at 100 µg/mL,Mycobacterium avium,0%
same,inhibition at 100 µg/mL,[1],25%
CCCCCCCCCCCC#Cc1cn([C@@H]2O[C@H](CO)[C@@H](O)[C@@H]2O)c(=O)[nH]c1=O,inhibition at 100 µg/mL,Mycobacterium avium,25%
same,CC50 at 72 h,[2],> 100 µg/mL
same,inhibition at 50 µg/mL,[3],100%
same,MIC90,[4],10 µg/mL
same,CC10,Vero,> 100 µg/mL
same,inhibition at 10 µg/mL,[5],50%
same,inhibition at 100 µg/mL,[1],100%
CCCCCCCCCCCCC#Cc1cn([C@@H]2O[C@H](CO)[C@@H](O)[C@@H]2O)c(=O)[nH]c1=O,inhibition at 100 µg/mL,Mycobacterium avium,0%
same,CC50 at 72 h,[2],> 100 µg/mL
same,inhibition at 50 µg/mL,[3],100%
same,MIC90,[4],10 µg/mL
same,CC10,Vero,> 100 µg/mL
same,inhibition at 10 µg/mL,[5],50%
same,inhibition at 100 µg/mL,[1],100%
O=c1[nH]c(=O)n([C@@H]2O[C@H](CO)[C@@H](O)[C@H]2F)cc1Br,inhibition at 100 µg/mL,Mycobacterium avium,0%
same,inhibition at 100 µg/mL,[1],0%
CCOC(=O)/C=C/c1cn([C@@H]2O[C@H](CO)[C@@H](O)[C@@H]2O)c(=O)[nH]c1=O,inhibition at 100 µg/mL,Mycobacterium avium,0%
same,inhibition at 100 µg/mL,[1],0%
CCOC(=O)/C=C/c1cn([C@@H]2O[C@H](CO)[C@@H](O)[C@H]2F)c(=O)[nH]c1=O,inhibition at 100 µg/mL,Mycobacterium avium,0%
same,inhibition at 100 µg/mL,[1],0%
CCCCCCCCC#Cc1cn([C@@H]2O[C@H](CO)[C@@H](O)[C@H]2F)c(=O)[nH]c1=O,inhibition at 100 µg/mL,Mycobacterium avium,50%
same,CC50 at 72 h,[2],> 100 µg/mL
same,MIC,Escherichia coli,> 100 µg/mL
same,inhibition at 50 µg/mL,[3],100%
same,Inhibition,Listeria monocytogenes,100%
same,MIC,Listeria monocytogenes,100 µg/mL
same,MIC,Salmonella typhimurium,> 100 µg/mL
same,MIC,Bacillus subtilis,> 100 µg/mL
same,Inhibition,Streptococcus pyogenes,100%
same,MIC,Streptococcus pyogenes,100 µg/mL
same,Inhibition,Streptococcus pneumoniae,100%
same,MIC,Streptococcus pneumoniae,100 µg/mL
same,inhibition at 1 µg/mL,[6],25%
same,MIC90,[4],50 µg/mL
same,Inhibition,Staphylococcus aureus,100%
same,MIC,Staphylococcus aureus,100 µg/mL
same,Inhibition,Enterococcus faecalis,100%
same,MIC,Enterococcus faecalis,100 µg/mL
same,MIC,Proteus vulgaris,> 100 µg/mL
same,CC10,Vero,> 100 µg/mL
same,MIC,Pseudomonas aeruginosa,> 100 µg/mL
same,inhibition at 10 µg/mL,[5],50%
same,MIC,Klebsiella aerogenes,> 100 µg/mL
same,inhibition at 100 µg/mL,[1],100%
same,Inhibition,[7],100%
same,MIC,[7],100 µg/mL
CCCCCCCCC#Cc1cn([C@@H]2O[C@H](CO)[C@@H](O)[C@@H]2O)c(=O)[nH]c1=O,inhibition at 100 µg/mL,Mycobacterium avium,50%
same,CC50 at 72 h,[2],> 100 µg/mL
same,inhibition at 50 µg/mL,[3],50%
same,MIC90,[4],100 µg/mL
same,CC10,Vero,> 100 µg/mL
same,inhibition at 10 µg/mL,[5],10%
same,inhibition at 100 µg/mL,[1],100%
CCCCCC#Cc1cn([C@@H]2O[C@H](CO)[C@@H](O)[C@@H]2O)c(=O)[nH]c1=O,inhibition at 100 µg/mL,Mycobacterium avium,0%
same,inhibition at 100 µg/mL,[1],25%
NNC(=O)c1ccncc1 [ISONIAZID],MIC,Escherichia coli,> 100 µg/mL
same,MIC,Listeria monocytogenes,> 100 µg/mL
same,MIC,Salmonella typhimurium,> 100 µg/mL
same,MIC,Bacillus subtilis,> 100 µg/mL
same,MIC,Streptococcus pyogenes,> 100 µg/mL
same,MIC,Streptococcus pneumoniae,> 100 µg/mL
same,MIC,Staphylococcus aureus,> 100 µg/mL
same,MIC,Enterococcus faecalis,> 100 µg/mL
same,MIC,Proteus vulgaris,> 100 µg/mL
same,MIC,Pseudomonas aeruginosa,> 100 µg/mL
same,MIC,Klebsiella aerogenes,> 100 µg/mL
same,MIC,[7],> 100 µg/mL
